CSN inh: inhibitors of CSN-mediated cullin deneddylation, primary screen, biochemical, fluorescence polarization, uHTS | inhibition, % at 12.5 µM | actives 0.38% (n = 360,000) | Purified CSN, SCF-Nedd8-OG deneddylation | COP9 signalosome complex subunit 5 (Homo sapiens), Q92905;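 active = pattern-corrected inhibition above about 35%, with an unprinted fluorescence ratio check between 0.5 and 1.5, limit read from the data, passing the limit was not always enough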;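 also: 0% = enzyme with substrate and 100% = substrate without enzyme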
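Test system: purified human Csn5 enzyme expressed in HEK293T cells. Amount: 0.24 nM enzyme. Reagent: SCFSkp2-Nedd8OG substrate at 10 nM final. Schedule: 90 min incubation of compound, enzyme and substrate at room temperature. Detection: fluorescence polarization. Read-out: % inhibition of substrate cleavage by Csn5.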
SENP1 FRET inh: human SENP1 catalytic domain inhibitors, primary screen, biochemical, FRET, uHTS. Sentrin-specific protease 1 (Homo sapiens), Q9P0U3. recombinant SENP1 catalytic domain, CyPet-SUMO1-YPet FRET cleavage. inhibition, % at 10 µM. actives 0.21% (n = 360,000);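 active = inhibition at least 30% at 10 µM, raw YFP signal under a set limit, fluorescence ratio 0.5 to 1.5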;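 also: 0% = enzyme with DMSO and 100% = no enzyme wells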
Target sequence (Q9P0U3 419-644 limits assumed): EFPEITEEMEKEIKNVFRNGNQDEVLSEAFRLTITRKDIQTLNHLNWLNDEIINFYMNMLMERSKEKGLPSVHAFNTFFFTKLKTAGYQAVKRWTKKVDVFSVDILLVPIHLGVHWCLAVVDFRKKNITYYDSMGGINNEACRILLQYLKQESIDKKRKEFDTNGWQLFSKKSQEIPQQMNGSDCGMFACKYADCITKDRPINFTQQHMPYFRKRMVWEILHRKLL
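Material – human SENP1 catalytic domain · Input – SENP1 enzyme, 20 pM final · Compound dosing – single concentration of 10 µM compound, 0.5% DMSO final · Timing – enzyme reaction for 50 min at room temperature, dark · Measured by – FRET fluorescence in CFP and YFP emission channels · Control set – no-enzyme wells low, DMSO-plus-enzyme wells high control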
HNF4A DNA FP: change in binding of human HNF4A to DNA, primary screen, biochemical, fluorescence polarization, FITC-DNA. Hepatocyte nuclear factor 4-alpha (Homo sapiens), P41235. actives 0.3% (n = 360,000). activity change, % at 10 µM. AID 1224865, 2016. 1 h; in the data active = activity change above about 30%, passing the limit was not always enough
TPT1 inh: Candida albicans TPT1 enzyme inhibitors, primary screen, biochemical, fluorescence polarization; tRNA 2'-phosphotransferase TPT1 (Candida albicans SC5314); recombinant caTPT1, FP RNA substrate dephosphorylation; inhibition, % at 5 µM; actives 0.81% (n = 300,000);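 active = inhibition above the mean of all tested compounds plus 3 SD, set per screening campaign, cut at about 24% in these data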;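 also: plate controls were DMSO alone for no effect and ferristatin control at 100 nM for full effect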
Rpn11 block: Rpn11 (PSMD14) deubiquitinase inhibitors, primary screen, biochemical, fluorescence polarization, uHTS | AID 588493, 2011 | human 26S proteasome, Ub4-pepOG fluorescence polarization; 20S core pre-blocked with epoxomicin | inhibition, % at 20 µM | 26S proteasome non-ATPase regulatory subunit 14 (Homo sapiens), O00487 | actives 0.59% (n = 360,000);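 active = inhibition at 20 µM, scaled to each plate's controls, above about 33%, limit read from the data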
Target sequence (O00487 whole entry, looked up): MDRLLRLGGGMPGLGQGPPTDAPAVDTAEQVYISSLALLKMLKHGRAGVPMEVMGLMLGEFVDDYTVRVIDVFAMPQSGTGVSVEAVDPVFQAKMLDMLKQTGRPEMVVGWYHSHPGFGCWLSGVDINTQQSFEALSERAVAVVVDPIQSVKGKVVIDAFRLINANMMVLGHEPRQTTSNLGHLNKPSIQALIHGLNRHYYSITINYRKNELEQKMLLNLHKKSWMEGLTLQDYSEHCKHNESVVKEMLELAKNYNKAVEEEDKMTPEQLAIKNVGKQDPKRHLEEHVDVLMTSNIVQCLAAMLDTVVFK
ATG4B inh: ATG4B protease inhibitors, primary screen, biochemical, fluorescence, uHTS; actives 0.51% (n = 340,000); ATG4B cleavage of LC3-PLA2, NBD-HPC fluorescence, 1 h; inhibition, % at 8.33 µM; Cysteine protease ATG4B (Homo sapiens), Q9Y4P1
Rpn11 confirm: Rpn11 (PSMD14) deubiquitinase inhibitors, confirmation, biochemical, fluorescence polarization, single concentration. purified human 26S proteasome, Ub4-pepOG fluorescence polarization; proteasome pretreated with epoxomicin. shares compounds with Rpn11 block. actives 29% (n = 1,900). inhibition, % at 20 µM. AID 602318, 2012
MMP-2 counter: MMP-2 enzyme inhibition, confirmation, counter-screen for RPN11 inhibitor project, biochemical, fluorescence, single concentration; actives 4% (n = 1,900); inhibition, % at 20 µM; AID 602330, 2012; shares compounds with Rpn11 block; recombinant MMP-2, FRET peptide cleavage fluorescence;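 also: human MMP-2 activated beforehand with APMA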
Thrombin inh: bovine thrombin protease inhibition, confirmation, counter-screen for Rpn11 inhibitor project, biochemical, fluorescence polarization, single concentration; inhibition, % at 20 µM; shares compounds with Rpn11 block; actives 13% (n = 1,900); bovine thrombin cleavage of Ub4-pepOG;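 active = mean inhibition at least 40% at 20 µM, or signal 3 deviations below plate average, so some actives read negative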;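 also: plate controls were thrombin with DMSO for no effect and buffer wells lacking thrombin for full effect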
* hit, by the source's call; · = no result shown; + = active, no number. A selection: hits, their analogues and other compounds. The true share with any hit is near 2%. Rule as the data show it, unless noted: active = inhibition above about 40%; inactive = the rest.

SMILES	CSN inh	SENP1 FRET inh	HNF4A DNA FP	TPT1 inh	Rpn11 block	ATG4B inh	Rpn11 confirm	MMP-2 counter	Thrombin inh
Cc1ccccc1S(=O)(=O)N1C[C@H]2CON(C)[C@H]2C[C@H]1c1cccc(N2CCOCC2)c1	-3	2	-3	·	-2	7	·	·	·
COc1ccc(N2C(=O)c3ccc(NC(C)=O)cc3C2=O)cc1	3	-20	28	0	41*	-10	-18	31	-22
COc1ccc(CN(C)C(C)C(=O)Nc2ccc(S(=O)(=O)N3CCCCC3)cc2)cc1F (stereo not given)	-5	-2	3	·	1	1	·	·	·
COc1ccc(/C=N/n2c(SC)nnc(C(C)(C)C)c2=O)cc1OC	0	0	2	0	-5	5	·	·	·
CCOc1ccc(S(=O)(=O)n2ccnc2C)cc1	·	·	·	-6	·	·	·	·	·
CCOc1ccc2nc(SCC(=O)N3c4ccccc4Sc4ccccc43)c(C#N)cc2c1	-3	-37	3	23	59*	3	9	-29	-2
O=C(Cn1cc(C(=S)N2CCOCC2)c2ccccc21)N1CCOCC1	1	1	2	-4	-5	-2	·	·	·
O=C(CCC(=O)c1cccs1)OCC(=O)N1CCN(C(=O)c2ccco2)CC1	1	1	35*	-5	33*	-7	-4	-20	-8
Cc1cc(N)c(NC2=CC(=O)CC(C)(C)C2)cc1C	-5	-6	-27	-1	54*	-13	8	-9	3
Cc1cc(SCC(=O)c2ccc(Cl)cc2)nc(=O)[nH]1	8	-55	8	7	37*	-15	1	-14	-7
O=C(Nc1ccc2c(c1)OCO2)C1CC(=O)N(c2cccc(Cl)c2)C1 (stereo not given)	1	1	7	-2	2	1	·	·	·
O=C(NCc1ccco1)C1CCCCN1S(=O)(=O)c1ccc(F)cc1 (stereo not given)	-1	-5	19	-1	+	0	-7	-3	-7
Cc1ccc(NC(=O)CSc2nc3[nH]ncc3c(=O)[nH]2)cc1Cl	0	2	-3	0	51*	7	-9	-22	-10
CN1CCC(=NNC(=O)C(=O)Nc2ccc(F)cc2)CC1	2	0	-3	2	8	0	·	·	·
CCc1ccc(NC(=O)C2CCN(S(=O)(=O)c3ccc4c(c3)NC(=O)C(C)S4)CC2)cc1 (stereo not given)	6	7	18	6	69*	-9	87*	25	33
CSc1ncccc1C(=O)OCC(=O)Nc1ccc(C)c(S(=O)(=O)N2CCOCC2)c1	-2	2	4	·	1	-17	·	·	·
Cc1ccc(C(=O)CSc2nc(-c3ccccc3)ccc2C#N)cc1	5	-21	5	24	·	-6	·	·	·
COc1cc(/C=C/c2nc3ccccc3s2)cc(OC)c1O	8	-38	10	16	47*	-16	4	-19	10
CCOC(=O)Cn1c(=NC(=O)CN2C(=O)CCC2=O)sc2cc(S(N)(=O)=O)ccc21	4	-4	3	-3	2	2	·	·	·
O=C(Nc1ccncc1)C1CCN(S(=O)(=O)c2ccc(Cl)c(C(F)(F)F)c2)CC1	0	0	2	·	0	-6	·	·	·
Cc1ccc(S(=O)(=O)/N=C2/NC(=O)/C(=C/c3cccnc3)S2)cc1	2	3	1	0	2	3	·	·	·
CCOC(=O)C1CCCN(Cc2nc3ccc([N+](=O)[O-])cc3c(=O)n2-c2ccc(OC)cc2OC)C1 (stereo not given)	4	1	37*	0	109*	-2	0	-25	-15
COc1ccc(Cc2c(-c3ccc(C)cc3)nc3c(C)cc(Br)cn23)c(C)c1	8	15	18	·	49*	·	22	16	13
CN(CC(=O)Nc1nccs1)S(=O)(=O)c1ccc(F)cc1	0	2	-2	-1	49*	-4	0	-38	-5
CCc1ccc(C(=O)NNc2ccc(Cl)cc2)cc1	-2	0	-35	-2	37*	5	-4	-22	-9
SMILES	CSN inh	SENP1 FRET inh	HNF4A DNA FP	TPT1 inh	Rpn11 block	ATG4B inh	Rpn11 confirm	MMP-2 counter	Thrombin inh
NC(=O)c1sc2nc(-c3ccccc3)ccc2c1N	4	-24	35	4	45*	-4	-10	-32	-15
COCCCn1c(SCc2nc3ccccc3c(=O)[nH]2)nc2ccccc2c1=O	1	0	1	0	105*	-11	-13	-23	8
CCn1cc(CNC(=O)/C=C/c2ccc([N+](=O)[O-])cc2)c(C)n1	5	2	0	-1	2	-1	·	·	·
COC(=O)C1=C(C)N(CCc2ccc(OC)c(OC)c2)C(=O)/C1=C\N(C)C	2	0	-1	-1	60*	1	-10	5	-11
CC(C)n1cc(C(=O)c2ccccc2O)cc(C#N)c1=O	8	-4	3	-3	-2	10	·	·	·
COc1cc(C=C(c2nc3ccccc3s2)c2nc3ccccc3s2)ccc1O	14	-13	-3	11	61*	24	5	-28	4
O=C(N=Nc1c(O)[nH]c2ccc([N+](=O)[O-])cc12)c1cc(-c2ccccc2Cl)nc2ccccc12	3	6	0	3	37*	4	-22	-10	-32
NC(c1ccccc1)c1csc(Nc2ccc(C(=O)NCCCO)cn2)n1 (stereo not given)	-1	0	-6	·	-5	·	·	·	·
CCCCCCCCN1C(=O)[C@H](CC(=O)N2CCN(C(=O)OCC)CC2)C[C@@]2(C(=O)OCC)CCCC=C12	-4	1	2	·	·	·	·	·	·

From PubChem
